Reference: ChEMBL document CHEMBL2424622, “Development of amino-pyrimidine inhibitors of c-Jun N-terminal kinase (JNK): kinase profiling guided optimization of a 1,2,3-benzotriazole lead” (Bioorg Med Chem Lett, 2013)

What was measured:
[1] = target: Serine/threonine-protein kinase 10 (Homo sapiens) (UniProt O94804); experiment: Competitive binding affinity to LOK (unknown origin) at 10 uM in presence of ATP relative to control
[2] = target: Serine/threonine-protein kinase N2 (Homo sapiens) (UniProt Q16513); experiment: Competitive binding affinity to PKN2 (unknown origin) at 10 uM in presence of ATP relative to control
Method in brief: (§1)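 In vitro ATP-site competition binding assay across a diverse panel of 128 kinases, with compound tested at a single concentration. Kinase selectivity scores (S15) were calculated from the panel profiles.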

[3] = system: Mast/stem cell growth factor receptor Kit (Homo sapiens), P10721 [D816V]; experiment: Competitive binding affinity to KIT D816V mutant (unknown origin) at 10 uM in presence of ATP relative to control
[4] = target: Serine/threonine-protein kinase MRCK alpha (Homo sapiens) (UniProt Q5VT25); experiment: Competitive binding affinity to MRCKA (unknown origin) at 10 uM in presence of ATP relative to control; method in brief: as §1
[5] = target: Activin receptor type-1-like (Homo sapiens) (UniProt P37023); experiment: Competitive binding affinity to ACVRL1 (unknown origin) at 10 uM in presence of ATP relative to control
[6] = system: Tyrosine-protein kinase ABL1 (Homo sapiens), P00519 [E255K]; experiment: Competitive binding affinity to ABL1 E255K mutant (unknown origin) at 10 uM in presence of ATP relative to control
[7] = target: T1, Serine/threonine-protein kinase 4 (Homo sapiens) (UniProt Q13043); experiment: Competitive binding affinity to STK4 (unknown origin) at 10 uM in presence of ATP relative to control
T1 sequence (whole entry): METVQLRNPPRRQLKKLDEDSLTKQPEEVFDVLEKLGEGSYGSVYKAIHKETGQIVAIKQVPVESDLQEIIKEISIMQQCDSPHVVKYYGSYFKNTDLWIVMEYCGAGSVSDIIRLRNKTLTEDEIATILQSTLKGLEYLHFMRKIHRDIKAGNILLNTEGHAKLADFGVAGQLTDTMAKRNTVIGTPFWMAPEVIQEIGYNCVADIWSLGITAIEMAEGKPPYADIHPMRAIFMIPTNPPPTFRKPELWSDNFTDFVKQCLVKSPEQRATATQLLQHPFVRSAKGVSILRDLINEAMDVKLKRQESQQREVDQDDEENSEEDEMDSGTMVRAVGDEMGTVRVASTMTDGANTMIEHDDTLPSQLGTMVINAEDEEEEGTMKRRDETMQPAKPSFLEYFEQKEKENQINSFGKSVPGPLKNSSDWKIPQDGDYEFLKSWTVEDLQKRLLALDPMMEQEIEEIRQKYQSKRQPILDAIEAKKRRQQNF

[8] = system: Tyrosine-protein kinase ABL1 (Homo sapiens), P00519 [M351T]; experiment: Competitive binding affinity to ABL1 M351T mutant (unknown origin) at 10 uM in presence of ATP relative to control
[9] = target: Casein kinase II subunit alpha' (Homo sapiens) (UniProt P19784); experiment: Competitive binding affinity to CSNK2A2 (unknown origin) at 10 uM in presence of ATP relative to control
Method in brief: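 In vitro ATP-site competition binding assay across a diverse panel of 128 kinases, with each compound tested at a single concentration. Kinase binding is expressed relative to control.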

[10] = target: T2, TGF-beta receptor type-1 (Homo sapiens) (UniProt P36897); experiment: Competitive binding affinity to TGFBR1 (unknown origin) at 10 uM in presence of ATP relative to control
T2 sequence (whole entry): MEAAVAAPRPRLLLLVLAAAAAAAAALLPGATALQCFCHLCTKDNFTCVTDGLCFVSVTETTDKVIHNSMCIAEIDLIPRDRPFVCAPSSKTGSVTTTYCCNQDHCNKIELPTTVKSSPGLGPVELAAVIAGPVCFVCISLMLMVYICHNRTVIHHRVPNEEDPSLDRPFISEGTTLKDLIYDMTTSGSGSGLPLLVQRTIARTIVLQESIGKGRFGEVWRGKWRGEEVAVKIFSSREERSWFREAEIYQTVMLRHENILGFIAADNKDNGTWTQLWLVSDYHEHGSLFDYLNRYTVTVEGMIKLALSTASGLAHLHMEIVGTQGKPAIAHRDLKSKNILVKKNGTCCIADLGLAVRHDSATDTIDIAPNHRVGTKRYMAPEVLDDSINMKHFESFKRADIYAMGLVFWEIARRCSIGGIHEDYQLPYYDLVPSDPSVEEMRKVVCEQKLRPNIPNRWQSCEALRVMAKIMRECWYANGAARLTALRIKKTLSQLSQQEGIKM

[11] = system: HCT-116; experiment: Cytotoxicity against human HCT116 cells assessed as cell viability by WST-1 reduction assay; assay type: cell-based
Method in brief: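 Cytotoxicity was measured in an HCT-116 cell proliferation assay as reduction of WST-1 reagent. Values are the mean of at least three experiments.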

[12] = target: Mitogen-activated protein kinase kinase kinase 20 (Homo sapiens) (UniProt Q9NYL2); experiment: Competitive binding affinity to ZAK (unknown origin) at 10 uM in presence of ATP relative to control
[13] = target: Serine/threonine-protein kinase SIK1 (Homo sapiens) (UniProt P57059); experiment: Competitive binding affinity to SNF1LK (unknown origin) at 10 uM in presence of ATP relative to control
[14] = target: Phosphatidylinositol 4-phosphate 5-kinase type-1 alpha (Homo sapiens) (UniProt Q99755); experiment: Competitive binding affinity to PIP5K1A (unknown origin) at 10 uM in presence of ATP relative to control
[15] = target: Wee1-like protein kinase (Homo sapiens) (UniProt P30291); experiment: Competitive binding affinity to WEE1 (unknown origin) at 10 uM in presence of ATP relative to control
[16] = target: MAP kinase-activated protein kinase 2 (Homo sapiens) (UniProt P49137); experiment: Competitive binding affinity to MAPKAPK2 (unknown origin) at 10 uM in presence of ATP relative to control
[17] = target: Epithelial discoidin domain-containing receptor 1 (Homo sapiens) (UniProt Q08345); experiment: Competitive binding affinity to DDR1 (unknown origin) at 10 uM in presence of ATP relative to control
[18] = target: Serine/threonine-protein kinase N1 (Homo sapiens) (UniProt Q16512); experiment: Competitive binding affinity to PKN1 (unknown origin) at 10 uM in presence of ATP relative to control
[19] = target: Mitogen-activated protein kinase 4 (Homo sapiens, UniProt P31152); experiment: Competitive binding affinity to ERK4 (unknown origin) at 10 uM in presence of ATP relative to control
[20] = target: Cyclin-dependent kinase 18 (Homo sapiens) (UniProt Q07002); experiment: Competitive binding affinity to PCTK3 (unknown origin) at 10 uM in presence of ATP relative to control
[21] = target: Mitogen-activated protein kinase 7 (Homo sapiens, UniProt Q13164); experiment: Competitive binding affinity to ERK5 (unknown origin) at 10 uM in presence of ATP relative to control

SMILES | inhibition [1] | inhibition [2] | inhibition [3] | inhibition [4] | inhibition [5] | inhibition [6] | inhibition [7] | inhibition [8] | inhibition [9] | inhibition [10] | inhibition [12] | inhibition [13] | inhibition [14] | inhibition [15] | inhibition [16] | inhibition [17] | inhibition [18] | inhibition [19] | inhibition [21] | IC50 [11] | further results
O[C@H]1CC[C@H](Nc2nccc(-c3n[nH]c4ccccc34)n2)CC1 | 88% | 67% | 94% | < 50% | < 50% | < 50% | < 50% | < 50% | 98% | < 50% |  |  |  |  |  |  |  |  |  |  | 
N[C@H]1CC[C@H](Nc2nccc(-n3nnc4ccccc43)n2)CC1 |  |  |  |  |  |  | < 50% |  |  |  |  |  |  |  |  |  |  |  |  | 0.77 µM | 
O=C([C@H]1CC[C@H](Nc2nccc(-n3nnc4ccccc43)n2)CC1)N1CCOCC1 |  |  |  |  |  |  | < 50% |  |  |  |  |  |  |  |  |  |  |  |  | 20 µM | 
CS(=O)(=O)CCCOc1cccc2c1ccn2-c1ccnc(N[C@H]2CC[C@H](C(=O)N3CCC(O)CC3)CC2)n1 |  |  |  |  |  |  |  |  |  |  |  |  |  |  |  |  |  | > 85% | > 85% |  | 

The next lines start with results.

inhibition [1] | inhibition [2] | inhibition [3] | inhibition [4] | inhibition [5] | inhibition [6] | inhibition [7] | inhibition [8] | inhibition [9] | inhibition [10] | inhibition [12] | inhibition [13] | inhibition [14] | inhibition [15] | inhibition [16] | inhibition [17] | inhibition [18] | inhibition [19] | inhibition [21] | SMILES | IC50 [11] | further results
< 50% | < 50% | < 50% | < 50% | < 50% | < 50% |  | < 50% | < 50% | < 50% | < 50% | < 50% | < 50% | < 50% | < 50% | < 50% | < 50% | 63% | < 50% | O[C@H]1CC[C@H](Nc2nccc(-n3ccc4ccccc43)n2)CC1 |  | inhibition [20]: < 50%
< 50% | 69% | 98% | < 50% | < 50% | < 50% |  | < 50% | < 50% | < 50% | 76% | < 50% | 94% | < 50% | < 50% | < 50% | < 50% | 100% | 100% | O[C@H]1CC[C@H](Nc2nccc(-n3nnc4ccccc43)n2)CC1 | 1.2 µM | inhibition [20]: < 50%
< 50% | < 50% | 63% | < 50% | < 50% | < 50% |  | < 50% | 86% | < 50% | < 50% | < 50% | 88% | < 50% | < 50% | < 50% | < 50% | 99% | 79% | O[C@H]1CC[C@H](Nc2nccc(-n3ncc4ccccc43)n2)CC1 |  | inhibition [20]: < 50%
